Measurements taken from ChEMBL document CHEMBL3616456, “Potential of aryl-urea-benzofuranylthiazoles hybrids as multitasking agents in Alzheimer's disease” (Eur J Med Chem, 2015).
pIC50: −log10 of the molar value.

Legend:
[1] = Antioxidant activity assessed as ABTS cation radical scavenging activity measured after 6 mins
[2] = Selectivity index, ratio of IC50 for horse serum butyrylcholinesterase to IC50 for electric eel acetylcholinesterase
Acetylcholinesterase = Acetylcholinesterase (Electrophorus electricus, UniProt O42275); test: Inhibition of electric eel acetylcholinesterase using acetylthiocholine iodide as substrate preincubated for 15 mins followed by substrate addition by Ellman's method
Cholinesterase = Cholinesterase (Equus caballus, UniProt P81908); test: Inhibition of horse serum butyrylcholinesterase using butyrylthiocholine iodide as substrate preincubated for 15 mins followed by substrate addition by Ellman's method
In short: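 Enzyme in 100 mM phosphate buffer pH 8.0 with sample (n-propanol as solvent and control) preincubated 15 min at 25°C. Reaction started with butyrylthiocholine iodide (0.79 mM solution) plus DTNB. Thiolate-DTNB yellow product followed at 412 nm. IC50 taken from inhibition (%) curves at five concentrations: 12.5, 25, 50, 100 and 200 µM.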

[3] = Antioxidant activity assessed as cupric reducing antioxidant capacity measured after 1 hr; type: physicochemical
[4] = target: Cholinesterase (Equus caballus) (UniProt P81908); test: Potency index, ratio of galanthamine IC50 to compound IC50 for horse serum butyrylcholinesterase
[5] = target: Cholinesterase (Equus caballus) (UniProt P81908); test: Potency index, ratio of donepezil IC50 to compound IC50 for horse serum butyrylcholinesterase

Chain of Acetylcholinesterase (O42275 whole entry): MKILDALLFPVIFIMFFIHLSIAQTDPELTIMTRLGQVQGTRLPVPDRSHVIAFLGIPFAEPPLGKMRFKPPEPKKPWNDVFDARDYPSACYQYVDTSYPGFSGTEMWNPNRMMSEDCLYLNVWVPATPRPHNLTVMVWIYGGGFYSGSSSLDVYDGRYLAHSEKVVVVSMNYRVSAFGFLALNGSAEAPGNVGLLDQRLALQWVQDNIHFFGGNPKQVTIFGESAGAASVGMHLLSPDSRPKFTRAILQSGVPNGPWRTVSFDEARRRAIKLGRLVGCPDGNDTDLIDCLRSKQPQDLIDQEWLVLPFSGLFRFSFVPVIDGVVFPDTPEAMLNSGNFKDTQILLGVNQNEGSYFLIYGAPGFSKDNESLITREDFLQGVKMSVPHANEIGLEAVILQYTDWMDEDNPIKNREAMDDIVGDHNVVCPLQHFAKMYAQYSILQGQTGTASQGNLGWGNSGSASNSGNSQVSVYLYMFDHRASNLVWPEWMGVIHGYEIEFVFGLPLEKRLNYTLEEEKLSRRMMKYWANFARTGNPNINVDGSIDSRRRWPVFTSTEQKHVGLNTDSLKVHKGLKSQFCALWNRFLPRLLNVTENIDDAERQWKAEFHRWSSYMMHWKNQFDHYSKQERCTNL
Chain of Cholinesterase (P81908 whole entry): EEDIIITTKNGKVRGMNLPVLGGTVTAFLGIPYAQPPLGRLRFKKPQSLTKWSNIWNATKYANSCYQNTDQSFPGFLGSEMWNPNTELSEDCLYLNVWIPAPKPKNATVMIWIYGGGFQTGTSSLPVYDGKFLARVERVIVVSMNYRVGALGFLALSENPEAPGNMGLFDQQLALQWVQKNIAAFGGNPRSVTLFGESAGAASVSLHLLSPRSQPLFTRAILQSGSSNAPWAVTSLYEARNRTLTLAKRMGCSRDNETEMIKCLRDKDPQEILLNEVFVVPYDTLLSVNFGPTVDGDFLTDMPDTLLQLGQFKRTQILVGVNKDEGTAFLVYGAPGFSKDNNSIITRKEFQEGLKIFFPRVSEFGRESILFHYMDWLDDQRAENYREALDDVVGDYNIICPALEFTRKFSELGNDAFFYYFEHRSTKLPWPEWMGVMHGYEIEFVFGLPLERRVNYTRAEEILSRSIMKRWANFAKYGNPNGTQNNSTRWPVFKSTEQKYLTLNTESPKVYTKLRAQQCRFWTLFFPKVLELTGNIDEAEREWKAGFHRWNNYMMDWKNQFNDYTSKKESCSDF
Chain of Cholinesterase (Equus caballus) (P81908 whole entry): as above

Row | Compound | pIC50 ([1]; ABTS cation radical) | Ratio IC50 [2] | pIC50 (Acetylcholinesterase) | pIC50 (Cholinesterase) | A0.5 [3] [µM] | pIC50 [1] | Ratio IC50 [4] | Ratio IC50 [5]
1 | O=C(Nc1ccc(F)cc1)Nc1nc(-c2cc3cc(Br)ccc3o2)cs1 | < 3.70 | 1.81 | 4.45 | 4.19 | 146.78 |  |  | 
2 | O=c1c(O)c(-c2ccc(O)c(O)c2)oc2cc(O)cc(O)c12 [QUERCETIN] | 5.93 |  |  |  | 1.45 |  |  | 
3 | O=C(Nc1ccc(I)cc1)Nc1nc(-c2cc3ccccc3o2)cs1 | 4.21 | 1.93 | 4.67 | 4.38 | 133 |  |  | 
4 | O=C(Nc1cccc([N+](=O)[O-])c1)Nc1nc(-c2cc3cc(Br)ccc3o2)cs1 | 3.80 | 4.53 | 4.76 | 4.10 | > 200 |  |  | 
5 | O=C(Nc1ccc(F)cc1)Nc1nc(-c2cc3ccccc3o2)cs1 | 5.95 | 0.14 | 4.26 | 5.13 | 110.31 |  |  | 
6 | O=C(Nc1nc(-c2cc3ccccc3o2)cs1)Nc1ccccc1[N+](=O)[O-] | 4.69 | 1.91 | 4.38 | 4.10 | 100.33 |  |  | 
7 | O=C(Nc1nc(-c2cc3ccccc3o2)cs1)Nc1ccccc1F | 5.58 | 1.35 | 4.51 | 4.38 | 102.43 |  |  | 
8 | O=C(Nc1ccccc1)Nc1nc(-c2cc3cc([N+](=O)[O-])ccc3o2)cs1 | 3.74 | 0.51 | 5.35 | 5.65 | > 200 |  |  | 
9 | Cc1ccc(NC(=O)Nc2nc(-c3cc4cc(Br)ccc4o3)cs2)cc1 | < 3.70 | 0.17 | 4.49 | 5.25 | > 200 |  |  | 
10 | O=C(Nc1ccc(F)cc1)Nc1nc(-c2cc3cc([N+](=O)[O-])ccc3o2)cs1 | 3.91 | 1.16 | 4.39 | 4.32 | > 200 |  |  | 
11 | O=C(Nc1nc(-c2cc3cc(Br)ccc3o2)cs1)Nc1ccccc1[N+](=O)[O-] | 3.78 | 0.58 | 5.05 | 5.29 | 122.22 |  |  | 
12 | O=C(Nc1cccc([N+](=O)[O-])c1)Nc1nc(-c2cc3ccccc3o2)cs1 |  | 0.65 | 4.39 | 4.57 | > 200 | 5.90 |  | 
13 | O=C(Nc1cccc(F)c1)Nc1nc(-c2cc3ccccc3o2)cs1 | 5.34 | 0.37 | 4.31 | 4.75 | 126.52 |  |  | 
14 | O=C(Nc1ccc(Cl)cc1)Nc1nc(-c2cc3ccccc3o2)cs1 | 4.95 | 0.91 | 4.37 | 4.41 | > 200 |  |  | 
15 | O=C(Nc1ccccc1)Nc1nc(-c2cc3ccccc3o2)cs1 | 4.55 | 0.86 | 4.61 | 4.67 | 132 |  |  | 
16 | O=C(Nc1nc(-c2cc3cc(Br)ccc3o2)cs1)Nc1ccccc1F | < 3.70 | 2.4 | 5.41 | 5.03 | > 200 |  |  | 
17 | COc1ccc(NC(=O)Nc2nc(-c3cc4cc(Br)ccc4o3)cs2)cc1 | < 3.70 | 0.95 | 4.48 | 4.51 | > 200 |  |  | 
18 | COc1cccc(NC(=O)Nc2nc(-c3cc4ccccc4o3)cs2)c1 | 6.70 | 1.22 | 4.31 | 4.23 | 104.46 |  |  | 
19 | O=C(Nc1ccc(Cl)cc1)Nc1nc(-c2cc3cc(Br)ccc3o2)cs1 | < 3.70 | 1.66 | 4.65 | 4.43 | > 200 |  |  | 
20 | COc1ccc(NC(=O)Nc2nc(-c3cc4cc([N+](=O)[O-])ccc4o3)cs2)cc1 | 3.92 | 1.44 | 4.47 | 4.31 | > 200 |  |  | 

Row | Compound | pIC50 ([1]; ABTS cation radical) | Ratio IC50 [2] | pIC50 (Acetylcholinesterase) | pIC50 (Cholinesterase) | A0.5 [3] [µM] | pIC50 [1] | Ratio IC50 [4] | Ratio IC50 [5]
21 | O=C(Nc1ccc(I)cc1)Nc1nc(-c2cc3cc(Br)ccc3o2)cs1 | < 3.70 | 6.8 | 5.19 | 4.36 | > 200 |  |  | 
22 | O=C(Nc1ccc(Br)cc1)Nc1nc(-c2cc3cc([N+](=O)[O-])ccc3o2)cs1 | 3.71 | 1.22 | 4.55 | 4.46 | > 200 |  |  | 
23 | O=C(Nc1ccc(I)cc1)Nc1nc(-c2cc3cc([N+](=O)[O-])ccc3o2)cs1 | 4.20 | 0.37 | 5.26 | 5.69 | > 200 |  | 8.5 | 2.3
24 | Cc1ccc(NC(=O)Nc2nc(-c3cc4ccccc4o3)cs2)cc1 | 6.30 | 5.41 | 4.98 | 4.25 | 192.91 |  |  | 
25 | O=C(Nc1ccc(Br)cc1)Nc1nc(-c2cc3cc(Br)ccc3o2)cs1 | < 3.70 | 3 | 4.92 | 4.45 | > 200 |  |  | 
26 | O=C(Nc1ccc([N+](=O)[O-])cc1)Nc1nc(-c2cc3cc([N+](=O)[O-])ccc3o2)cs1 | 4.00 | 1.02 | 4.60 | 4.59 | > 200 |  |  | 
27 | COc1ccccc1NC(=O)Nc1nc(-c2cc3ccccc3o2)cs1 | 4.32 | 1.33 | 4.21 | 4.09 | > 200 |  |  | 
28 | O=C(Nc1cccc(F)c1)Nc1nc(-c2cc3cc(Br)ccc3o2)cs1 | < 3.70 | 1.37 | 4.53 | 4.40 | > 200 |  |  | 
29 | O=C(Nc1cccc(Cl)c1)Nc1nc(-c2cc3cc(Br)ccc3o2)cs1 | < 3.70 | 3.32 | 5.10 | 4.58 | > 200 |  |  | 
30 | O=C(Nc1ccccc1)Nc1nc(-c2cc3cc(Br)ccc3o2)cs1 | < 3.70 | 1.5 | 4.63 | 4.46 | > 200 |  |  | 
31 | COc1ccc(NC(=O)Nc2nc(-c3cc4ccccc4o3)cs2)cc1 | 4.76 | 1.42 | 4.28 | 4.13 | 146.34 |  |  | 
32 | COc1ccccc1NC(=O)Nc1nc(-c2cc3cc(Br)ccc3o2)cs1 | 4.11 | 1.95 | 4.10 | 3.81 | 92.68 |  |  | 
33 | O=C(Nc1ccc([N+](=O)[O-])cc1)Nc1nc(-c2cc3ccccc3o2)cs1 | 4.72 | 0.66 | 5.28 | 5.46 | > 200 |  |  | 
34 | O=C(Nc1ccc(Cl)c(Cl)c1)Nc1nc(-c2cc3ccccc3o2)cs1 | < 3.70 | 1.45 | 4.28 | 4.12 | > 200 |  |  | 
35 | O=C(Nc1ccc(Br)cc1)Nc1nc(-c2cc3ccccc3o2)cs1 | < 3.70 | 1.68 | 4.48 | 4.26 | > 200 |  |  | 
36 | O=C(Nc1ccc([N+](=O)[O-])cc1)Nc1nc(-c2cc3cc(Br)ccc3o2)cs1 | < 3.70 | 0.65 | 5.32 | 5.51 | 120.74 |  |  | 
37 | O=C(Nc1cccc(Cl)c1)Nc1nc(-c2cc3ccccc3o2)cs1 | 4.85 | 2.22 | 5.01 | 4.67 | > 200 |  |  | 
38 | COc1cccc(NC(=O)Nc2nc(-c3cc4cc(Br)ccc4o3)cs2)c1 | < 3.70 | 0.47 | 4.53 | 4.86 | > 200 |  |  | 
39 | O=C(Nc1ccc(Cl)cc1)Nc1nc(-c2cc3cc([N+](=O)[O-])ccc3o2)cs1 | 3.93 | 0.87 | 4.51 | 4.57 | > 200 |  |  | 
